Where “and” joins values, the source holds several entries; their conditions need not be identical. Identical values can stand only once.
Test system: Fibroblast
Test: Multiplex assay against human fibroblast
Assay type: toxicity, cell-based
Conditions: number of replicates 2
How it was run: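 Phenotypes for tubulin, mitochondrial mass and membrane permeability are expressed as per cents of healthy-nucleus cells. Cells were stained live at seeding with Hoechst33342, BioTracker Green Microtubule Cytoskeleton Dye, MitoTracker Red and Annexin V Alexa Fluor 680, then imaged after compound addition on a CQ1 microscope at 37°C and 5% CO2. Machine-learning gating in CellPathfinder separated Hoechst high-intensity objects from normal cells, divided normal cells by nuclear state (healthy, pyknosed, fragmented) and divided pyknosed cells into mitotic or apoptotic.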

[1] = 12 h, 1 µM, compound concentration 1 uM
[2] = 12 h, 10 µM, compound concentration 10 uM
[3] = 24 h, 1 µM, compound concentration 1 uM
[4] = 24 h, 10 µM, compound concentration 10 uM
[5] = 48 h, 1 µM, compound concentration 1 uM
[6] = 48 h, 10 µM, compound concentration 10 uM

COc1ccc(CC[C@@H](OC(=O)[C@@H]2CCCCN2C(=O)[C@H](c2cc(OC)c(OC)c(OC)c2)C2CCCCC2)c2cccc(OCCN3CCOCC3)c2)cc1OC
Population Apoptotic (%) [1]: 42% and 47%
Population Fragmented Nuclei (%) [1]: 12% and 11%
Population Healthy Nuclei (%) [1]: 65% and 64%
Population Hoechst High Intensity Objects (%) [1]: 0%
Population Membrane Permeable-Phenotype (%) [1]: 20%
Population Mitochondria Different-Phenotype (%) [1]: 7% and 2%
Population Mitotic Cells (%) [1]: 57% and 52%
Population Normal (%) [1]: 100% and 99%
Population Pyknosed Nuclei (%) [1]: 21% and 23%
Population Tubulin-Different-Phenotype (%) [1]: 81% and 69%
Total Cell Count [1]: 227 and 146
Population Apoptotic (%) [2]: 51% and 55%
Population Fragmented Nuclei (%) [2]: 14% and 19%
Population Healthy Nuclei (%) [2]: 60% and 59%
Population Hoechst High Intensity Objects (%) [2]: 0%
Population Membrane Permeable-Phenotype (%) [2]: 25% and 21%
Population Mitochondria Different-Phenotype (%) [2]: 14% and 11%
Population Mitotic Cells (%) [2]: 48% and 44%
Population Normal (%) [2]: 99% and 100%
Population Pyknosed Nuclei (%) [2]: 24% and 20%
Population Tubulin-Different-Phenotype (%) [2]: 89% and 84%
Total Cell Count [2]: 188 and 273
Population Apoptotic (%) [3]: 50% and 59%
Population Fragmented Nuclei (%) [3]: 7% and 20%
Population Healthy Nuclei (%) [3]: 67% and 51%
Population Hoechst High Intensity Objects (%) [3]: 0%
Population Membrane Permeable-Phenotype (%) [3]: 10% and 9%
Population Mitochondria Different-Phenotype (%) [3]: 14%
Population Mitotic Cells (%) [3]: 50% and 40%
Population Normal (%) [3]: 99% and 100%
Population Pyknosed Nuclei (%) [3]: 24% and 28%
Population Tubulin-Different-Phenotype (%) [3]: 74% and 65%
Total Cell Count [3]: 207 and 148
Population Apoptotic (%) [4]: 66% and 71%
Population Fragmented Nuclei (%) [4]: 14% and 20%
Population Healthy Nuclei (%) [4]: 59% and 56%
Population Hoechst High Intensity Objects (%) [4]: 0%
Population Membrane Permeable-Phenotype (%) [4]: 15% and 6%
Population Mitochondria Different-Phenotype (%) [4]: 24% and 45%
Population Mitotic Cells (%) [4]: 33% and 28%
Population Normal (%) [4]: 99%
Population Pyknosed Nuclei (%) [4]: 26% and 22%
Population Tubulin-Different-Phenotype (%) [4]: 86% and 89%
Total Cell Count [4]: 193 and 253
Population Apoptotic (%) [5]: 71% and 82%
Population Fragmented Nuclei (%) [5]: 6% and 14%
Population Healthy Nuclei (%) [5]: 77% and 66%
Population Hoechst High Intensity Objects (%) [5]: 0%
Population Membrane Permeable-Phenotype (%) [5]: 8% and 17%
Population Mitochondria Different-Phenotype (%) [5]: 3% and 10%
Population Mitotic Cells (%) [5]: 28% and 17%
Population Normal (%) [5]: 100% and 99%
Population Pyknosed Nuclei (%) [5]: 16% and 18%
Population Tubulin-Different-Phenotype (%) [5]: 61% and 51%
Total Cell Count [5]: 199 and 150
Population Apoptotic (%) [6]: 85% and 80%
Population Fragmented Nuclei (%) [6]: 22% and 29%
Population Healthy Nuclei (%) [6]: 59% and 55%
Population Hoechst High Intensity Objects (%) [6]: 1% and 0%
Population Membrane Permeable-Phenotype (%) [6]: 20% and 8%
Population Mitochondria Different-Phenotype (%) [6]: 27% and 30%
Population Mitotic Cells (%) [6]: 14% and 20%
Population Normal (%) [6]: 98% and 99%
Population Pyknosed Nuclei (%) [6]: 17% and 15%
Population Tubulin-Different-Phenotype (%) [6]: 91%
Total Cell Count [6]: 195 and 265

— ChEMBL document CHEMBL5303300, “EUbOPEN Chemogenomics Library - Multiplex” (2023)
